Compound activity as filed in PubChem.
TRPC6 inhibitor: mouse TRPC6 channel inhibition | Q61143 | HEK293-TRPC6, membrane potential dye, ACh-evoked depolarization; stronger effect = lower value | B-score at 10 µM | 1.1% of 310,000 active | AID 2553;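 active = B-score under library mean minus 3 SD, initial fluorescence not abnormally high, positive integrated signal ratio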;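 also: B-score derived from integrated fluorescence ratio over the kinetic read; more negative B-score means stronger inhibition of depolarization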
Target sequence (Q61143 whole entry, looked up): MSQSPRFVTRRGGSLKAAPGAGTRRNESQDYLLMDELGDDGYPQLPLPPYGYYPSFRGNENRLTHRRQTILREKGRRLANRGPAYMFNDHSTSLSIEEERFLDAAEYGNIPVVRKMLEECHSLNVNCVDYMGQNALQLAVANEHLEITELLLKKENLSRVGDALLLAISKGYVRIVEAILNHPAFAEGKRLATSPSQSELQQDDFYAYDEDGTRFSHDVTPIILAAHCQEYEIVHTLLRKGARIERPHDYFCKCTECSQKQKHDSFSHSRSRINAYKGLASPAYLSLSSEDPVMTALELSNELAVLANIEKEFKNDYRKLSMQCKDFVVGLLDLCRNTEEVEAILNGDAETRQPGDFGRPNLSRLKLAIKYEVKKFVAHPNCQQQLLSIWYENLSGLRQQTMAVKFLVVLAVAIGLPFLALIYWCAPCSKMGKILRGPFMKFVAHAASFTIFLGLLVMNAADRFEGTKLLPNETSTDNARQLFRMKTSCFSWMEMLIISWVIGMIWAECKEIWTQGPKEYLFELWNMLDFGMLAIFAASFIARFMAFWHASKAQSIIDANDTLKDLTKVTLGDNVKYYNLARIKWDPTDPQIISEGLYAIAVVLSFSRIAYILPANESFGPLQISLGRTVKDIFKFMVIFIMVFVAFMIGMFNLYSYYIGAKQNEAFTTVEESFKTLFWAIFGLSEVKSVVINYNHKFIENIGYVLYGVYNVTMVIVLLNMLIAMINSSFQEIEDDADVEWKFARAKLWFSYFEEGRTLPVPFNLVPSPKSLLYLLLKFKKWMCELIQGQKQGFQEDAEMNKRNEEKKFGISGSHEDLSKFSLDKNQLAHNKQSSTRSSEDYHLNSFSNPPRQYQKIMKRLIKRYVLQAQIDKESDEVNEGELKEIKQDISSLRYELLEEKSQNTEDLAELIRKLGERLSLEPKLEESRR
TRPC6 activator: activators of mouse TRPC6 channel; 0.13% of 310,000 active; B-score at 10 µM; HEK293-TRPC6 membrane potential dye fluorescence; stronger effect = higher value; Q61143;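 active = B-score of the integrated fluorescence ratio above library mean plus 3 SD, and starting fluorescence ratio within library mean plus 5 SD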;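 also: higher score means more depolarization so channel activation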
TRPC4 agonist: activators of mouse TRPC4 channel. Q9QUQ5. HEK293 TRPC4beta/mu-opioid, Fluo4 calcium fluorescence; stronger effect = higher value. B-score at 10 µM. 0.49% of 310,000 active. AID 2237;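 active = B-score above 5 SD of library B-scores, and initial fluorescence ratio not above library mean plus 5 SD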;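 also: positive B-score marks a calcium rise read as TRPC4 activation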
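Assay system – TRPC4beta and mu-opioid receptor HEK293 stable cells · Measured by – Fluo4 fluorescence, kinetic · Schedule – dye loading 45 min room temperature, 110 s kinetic read · Read-out – B-scored integrated calcium fluorescence ratio · Controls – buffer and maximal DAMGO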
TRPC4 block: inhibitors of mouse TRPC4 channel. Q9QUQ5. HEK293 TRPC4beta/mu-opioid, DAMGO-evoked Fluo4 calcium flux; stronger effect = lower value. B-score at 10 µM. 0.39% of 300,000 active. AID 2247;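 active = B-score over 3 SD under the library average, no early fluorescence shift, positive overall ratio signal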
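test system = HEK293 cells with stable TRPC4beta plus mu-opioid receptor expression | detection = Fluo4 Ca2+ flux fluorescence | read-out = integrated fluorescence ratio relative to baseline, converted to per-well B score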
TRPC4 PAM: allosteric potentiators of mouse TRPC4 channel; AID 2227; HEK293 TRPC4beta/mu-opioid, DAMGO EC20, Fluo-4 Ca2+ flux; stronger effect = higher value; 0.42% of 310,000 active; Q9QUQ5; B-score at 10 µM;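 active = B-score of calcium response area above 5 SD of library B-scores, with initial fluorescence ratio within 5 SD of library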
Hits are given with their value; n = inactive; x = no result shown. Sampled rows, rich in hits. Any-hit rate of the full collection: about 2.3%.

SMILES	TRPC6 inhibitor	TRPC6 activator	TRPC4 agonist	TRPC4 block	TRPC4 PAM
CC(C)(CO)NCc1c(OCc2ccc(Cl)cc2)ccc2ccccc12	-6.7	n	n	n	n
O=C(Cn1cc([N+](=O)[O-])cn1)NCc1cc2ccccc2[nH]1	n	n	n	n	n
CCOP(=O)(c1ccccc1)c1nc(-c2ccccc2C)oc1N1CCCCC1 (stereo not drawn)	n	n	n	n	11
Cc1sc(NC(=O)C2=COCCO2)nc1-c1ccc(F)cc1	n	n	n	n	n
CCNC(=S)N/N=C/c1cc(C)n(-c2ccc(Cl)cc2)c1C	n	n	n	n	22
COc1ccc(CN=Cc2[nH]c3ccc(Br)c(Cl)c3c2O)cc1	n	15.9	n	n	n
Cc1cccc(C)c1OCCCN1CCCC1	n	n	n	n	14
COc1ccc(-n2ncc3c2CC(C)(C)CC3NC(=O)C2CCN(C(C)=O)CC2)cc1 (stereo not drawn)	n	n	n	n	n
CCOc1ccc(C(=O)c2cnc3ccccc3c2N2CCN(CC)CC2)cc1	n	n	n	-5	n
N#CCCSc1ccccc1NC(=O)c1cc(=O)c2ccccc2o1	n	n	n	n	n
CCOC(=O)C1=C(COC(=O)c2ccccc2[N+](=O)[O-])NC(=O)NC1C (stereo not drawn)	n	n	n	n	n
CCCCn1c(NCCO)nc2ccccc21	n	n	n	-6	n
COc1ccc(N2CCN(C(=O)CCCn3c(=O)[nH]c4cc(Cl)ccc4c3=O)CC2)cc1	n	n	n	-6	n
CCOc1cc(/C=C2\N=C(SCC)SC2=O)cc([N+](=O)[O-])c1OC(C)=O	n	n	n	n	n
CC(CCc1ccccc1)NC(=O)COC(=O)c1cccc(N(C)C)c1 (stereo not drawn)	n	n	n	n	n
CN(C)/C(Cn1cncn1)=C1/N=C(c2ccccc2)OC1=O	n	n	n	n	n
CCCCCOc1ccc(Br)cc1/C(C)=N/NC1=NCCN1	-5.9	n	n	n	n
Cc1ccc(Nc2c(-c3ccccc3)nc3cnccn23)cc1	n	n	n	n	n
CC(C)c1c(O)nc(SCCN(C)C)[nH]c1=O	n	n	n	n	35
CCCn1c(Cc2ccccc2)n[nH]c1=S	n	n	n	n	n
COc1ccc(C(=O)Cn2cnc3ccc(Cl)cc3c2=O)cc1F	n	n	n	n	n
Nn1c(SCC(=O)NCC2CCCO2)nnc1-c1ccc(OC(F)F)cc1 (stereo not drawn)	n	n	n	n	n
CC(C)NS(=O)(=O)c1ccc(NC(=O)C(C)Oc2ccc(C(=O)c3ccccc3)cc2)cc1 (stereo not drawn)	n	n	n	n	44
COc1cccc(C(=O)NCCCN2CCN(CCCNC(=O)c3cccc(OC)c3)CC2)c1	n	n	n	n	12
Cc1ccc2nc(-c3ccccn3)c(NC3CCCC3)n2c1	n	n	n	-6	n
SMILES	TRPC6 inhibitor	TRPC6 activator	TRPC4 agonist	TRPC4 block	TRPC4 PAM
CCOC(=O)c1c(NC(=O)COC(=O)Cc2c[nH]c3ccccc23)sc(C(=O)N(C)C)c1C	n	n	175	n	53
Oc1c(CN2CCCCC2)cc(Br)c2cccnc12	n	n	n	-7	n
O=C(C1CCN(CC2CC=CCC2)CC1)N(CCc1ccccc1)Cc1ccccc1 (stereo not drawn)	n	n	n	-5	n
CC1(C(=O)OCc2cc(=O)n3cc(Br)ccc3n2)CC1(Cl)Cl (stereo not drawn)	n	n	n	n	15
CCOc1ccc(NC(=O)N(CCN(C)C)C(C)c2cccnc2)cc1 (stereo not drawn)	n	n	n	n	n
O=C(NNC(=S)NC(=O)c1sc2ccccc2c1Cl)c1ccc(Cl)cc1	n	n	n	n	56
Cc1ccc2oc(C(=O)N(C)Cc3ccc(C)o3)c(C)c2c1	n	n	n	-6	n
COc1ccc(-n2cc(CNCc3cccnc3)c(-c3cccc(F)c3)n2)cc1	n	n	94	n	n
CN(C)CCCNc1ncnc2c1cnn2Cc1ccccc1Cl	n	n	n	n	18
CCN1CCN(c2c(Cl)cccc2NC(=O)c2cccs2)CC1	n	n	n	n	39
O=C1CCCN1CCCNc1ccc2nnc(CCC(=O)N3CCN(c4ccc(F)cc4)CC3)n2n1	n	n	n	n	n
c1coc(CN=C2NC(=NCc3ccco3)c3ccccc32)c1	n	n	n	-7	n
COc1ccc(C(=O)NNC(=S)NC(=O)c2ccc(Cl)cc2)cc1	n	n	163	n	n
CCCC(O)(c1ccc(Cl)cc1)C(CN1CCOCC1)c1ccccc1 (stereo not drawn)	n	n	n	-5	n
COC(=O)[C@@]1(Cc2ccc(F)cc2)[C@H]2c3cc(C(=O)N(C)C)n(Cc4ccc(OC(F)(F)F)cc4)c3C[C@H]2CN1C(=O)c1ccccc1	n	n	n	n	n
COc1ccc(-c2cc(C)no2)cc1S(=O)(=O)NCCCN(C)Cc1ccccc1	n	n	n	n	14
Cc1ccc(C(C(=O)NCc2ccccc2)N(C(=O)c2ccccn2)c2ccccc2)o1 (stereo not drawn)	n	n	n	n	n
COC(=O)c1ccccc1NC(=O)C1CCCC1	n	n	n	n	n
CN(C)/C=N/c1cc(=O)n(C)c(=O)n1Cc1ccccc1	n	n	n	n	n
COc1cc(O)c(C(CCN2CCCC(C)C2)c2ccc3c(c2)OCO3)c(OC)c1 (stereo not drawn)	n	n	n	n	n
COc1ccccc1NC(=O)CCS(=O)(=O)c1ccc2c(c1)NC(=O)C(C)S2 (stereo not drawn)	n	n	n	n	n
Nn1c(SCc2ccc(C(=O)O)cc2)nnc1-c1ccc(Cl)cc1Cl	n	n	n	n	n
Cc1ccc(C(=O)NNC(=S)NC(=O)c2ccc(Cl)cc2)cc1	n	n	222	n	n
Cc1ccc(Sc2c([N+](=O)[O-])ncn2C)cc1	n	n	n	n	n
CC(C)c1ccccc1NC(=O)c1cccc(NC(=O)c2ccccc2)c1	n	n	n	n	n
SMILES	TRPC6 inhibitor	TRPC6 activator	TRPC4 agonist	TRPC4 block	TRPC4 PAM
CCN(CC)CCCNC(=O)c1cc2c(-c3ccc(Cl)cc3)nn(C)c2s1	n	n	72	n	16
NCCc1nnc(SCc2c(Cl)cccc2Cl)o1	n	n	n	n	n
Cc1cc(C)c(C)c(S(=O)(=O)NCc2ccco2)c1C	n	n	n	n	26
O=C(Cc1ccccc1)NCC(=O)OCC(=O)c1ccc(F)cc1	n	n	n	n	n
Cc1ccc(C(C(=O)NC(C)(C)C)N(Cc2ccco2)C(=O)CCC(=O)Nc2ccccn2)cc1 (stereo not drawn)	n	n	n	n	n
Cc1ccc2[nH]c3c(=O)n(CCc4cnc[nH]4)cnc3c2c1	n	n	211	n	n
Cc1ccc(C)c(NS(=O)(=O)c2cc(C(=O)NCc3ccccn3)ccc2Cl)c1	n	n	n	n	n
C=CCNC(=O)c1cc2c(=O)n3cc(C)ccc3nc2nc1NCC1CCCO1 (stereo not drawn)	-5.9	n	n	n	n
Cc1cccc(OCCCc2c(C)n[nH]c2C)c1	n	n	n	-6	n
CCCCNc1nc(-c2ccccc2)c(C(=O)OCC)cc1C#N	n	n	n	-6	n
COc1ccc(CN2CCN(Cc3ccccc3F)CC2)c(OC)c1	n	n	n	-5	n
O=C(CCc1ccccc1)NNC(=S)NC(=O)c1ccc(Cl)cc1	n	n	211	n	n
